Drawing on ChEMBL document CHEMBL4325910, “Design and synthesis of rosiglitazone-ferulic acid-nitric oxide donor trihybrids for improving glucose tolerance” (Eur J Med Chem, 2019), this text covers Activity for 15 compounds.

Activity calls are given as the source filed them. The rule behind the calls is not given here.

For one data set, the system named is L02. The data set is described as follows: Inhibition of cellular glucose output in dexamethasone-induced insulin resistant human L02 cells assessed as insulin-stimulated glucose uptake at 10 uM preincubated for 24 hrs followed by insulin stimulation measured after 24 hrs by glucose oxidase method (reference value: 4.5 +/- 0.7%). Type of data set: functional. On the set-up: scale not given: the % may be the effect or the level left.
Conditions: not given
Turning to `COc1cc(/C=C/C(=O)OCCCO[N+](=O)[O-])ccc1OC(=O)CCC(=O)OCN1C(=O)SC(Cc2ccc(OCCN(C)c3ccccn3)cc2)C1=O` (centres undefined), the Activity turned out to be 10%.
Same read-out and setting: for `COc1cc(/C=C/C(=O)OCCCCO[N+](=O)[O-])ccc1OC(=O)OCN1C(=O)SC(Cc2ccc(OCCN(C)c3ccccn3)cc2)C1=O` (centres undefined) the value was 12.2%; for `COc1cc(/C=C/C(=O)OCCCCCCO[N+](=O)[O-])ccc1OC(=O)CCC(=O)OCN1C(=O)SC(Cc2ccc(OCCN(C)c3ccccn3)cc2)C1=O` (centres undefined), 6.8%.
With `COc1cc(/C=C/C(=O)OCCCCO[N+](=O)[O-])ccc1OC(=O)CCC(=O)OCN1C(=O)SC(Cc2ccc(OCCN(C)c3ccccn3)cc2)C1=O` (centres undefined), the Activity is 7.8%.
On the same count and under the same terms, for `COc1cc(/C=C/C(=O)OCN2C(=O)SC(Cc3ccc(OCCN(C)c4ccccn4)cc3)C2=O)ccc1OCCCCCO[N+](=O)[O-]` (centres undefined) the value was 7.1%; for `COc1cc(/C=C/C(=O)OCN2C(=O)SC(Cc3ccc(OCCN(C)c4ccccn4)cc3)C2=O)ccc1OCCCCCCO[N+](=O)[O-]` (centres undefined), 8.5%; for `COc1cc(/C=C/C(=O)OCN2C(=O)SC(Cc3ccc(OCCN(C)c4ccccn4)cc3)C2=O)ccc1OCCCCO[N+](=O)[O-]` (centres undefined), 11.1%.
The same measure, in the same setting: for `COc1cc(/C=C/C(=O)OCCCCCO[N+](=O)[O-])ccc1OC(=O)CCC(=O)OCN1C(=O)SC(Cc2ccc(OCCN(C)c3ccccn3)cc2)C1=O` (centres undefined) the value was 10.1%.
On to `COc1cc(/C=C/C(=O)OCCCO[N+](=O)[O-])ccc1OC(=O)OCN1C(=O)SC(Cc2ccc(OCCN(C)c3ccccn3)cc2)C1=O` (centres undefined), for which the Activity is recorded as 9.6%.
Consider `COc1cc(/C=C/C(=O)OCN2C(=O)SC(Cc3ccc(OCCN(C)c4ccccn4)cc3)C2=O)ccc1OCCCO[N+](=O)[O-]` (centres undefined), for which the Activity came out at 11.5%.
Same read-out and setting: as for `COc1cc(/C=C/C(=O)OCCCCCCO[N+](=O)[O-])ccc1OC(=O)OCN1C(=O)SC(Cc2ccc(OCCN(C)c3ccccn3)cc2)C1=O` (centres undefined), the figure is 8%; as for `COc1cc(/C=C/C(=O)OCCCCCO[N+](=O)[O-])ccc1OC(=O)OCN1C(=O)SC(Cc2ccc(OCCN(C)c3ccccn3)cc2)C1=O` (centres undefined), 7.1%.

The next data set concerns the target T1, Aquaporin-2 (Homo sapiens, UniProt P41181).
T1 sequence (P41181 whole entry): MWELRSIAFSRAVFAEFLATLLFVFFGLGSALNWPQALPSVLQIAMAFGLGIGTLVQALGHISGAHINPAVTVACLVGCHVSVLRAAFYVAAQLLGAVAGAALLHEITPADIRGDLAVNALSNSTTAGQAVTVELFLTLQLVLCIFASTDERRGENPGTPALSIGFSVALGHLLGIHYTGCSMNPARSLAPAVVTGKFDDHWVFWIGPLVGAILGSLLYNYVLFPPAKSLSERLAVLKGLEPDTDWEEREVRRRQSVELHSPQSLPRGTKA
Description: Induction of membrane translocation of biotinylated human AQP2 expressed in rat IMCD cells at 100 uM after 30 mins by Western blot analysis. Format: cell-based. To be noted: 0.5 h. The gist of the method:
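Human AQP2-transfected primary rat IMCD cells were treated for 30 min. Surface proteins were biotinylated with sulfo-NHS-LC-biotin (3 mg/mL, 60 min, 4 °C), then cells lysed in 1% NP-40 and pulled down overnight on streptavidin beads. Biotinylated and total AQP2 (30 μg/lane) were blotted with anti-AQP2 and quantified by densitometry as the biotinylated/total ratio. Three experiments, mean ± SD.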
`C=C[C@@]1(C)CC(=O)[C@]2(O)[C@@]3(C)[C@@H](O)CCC(C)(C)[C@@H]3[C@H](O)[C@H](OC(C)=O)[C@@]2(C)O1` [COLFORSIN]: the outcome was Active.

For another data set, the system named is 3T3-L1. The data set is described as follows: Induction of insulin-stimulated 2-NBDG uptake in TNF-alpha-induced insulin resistant mouse 3T3L1 cells at 10 uM preincubated for 48 hrs followed by 2-NBDG addition measured after 30 mins in presence of insulin by fluorescence assay. Type of data set: functional, cell-based.
Conditions: not given
In short, it runs like this: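 Day-8 differentiated 3T3-L1 adipocytes received TNF-α (4 ng/mL) daily for 4 days. They were pretreated in triplicate for 48 h (C-PTIO 20 μM where indicated), then given 100 μM 2-NBDG at 37 °C for 30 min in the dark, with or without insulin. After KRP washes, fluorescence was read at Ex/Em 485/515 nm. Three experiments, mean ± SD.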
For `COc1cc(/C=C/C(=O)OCCCCO[N+](=O)[O-])ccc1OC(=O)OCN1C(=O)SC(Cc2ccc(OCCN(C)c3ccccn3)cc2)C1=O` (centres undefined), the result was Active.
Still for that read-out and setting: for `COC(=O)/C=C/c1ccc(OC(=O)OCN2C(=O)SC(Cc3ccc(OCCN(C)c4ccccn4)cc3)C2=O)c(OC)c1` (centres undefined) the value was “Active”.
On the same count and under the same terms, for `COc1cc(/C=C/C(=O)OCN2C(=O)SC(Cc3ccc(OCCN(C)c4ccccn4)cc3)C2=O)ccc1OCCCCO[N+](=O)[O-]` (centres undefined) the value was “inactive”; for `COc1cc(/C=C/C(=O)OCN2C(=O)SC(Cc3ccc(OCCN(C)c4ccccn4)cc3)C2=O)ccc1OCCCO[N+](=O)[O-]` (centres undefined), “inactive”.
Same read-out and setting: as for `COC(=O)/C=C/c1ccc(O)c(OC)c1`, the entry is “Active”.

A further data set concerns the target T1, Aquaporin-2. The data set is described as follows: Induction of membrane translocation of biotinylated human AQP2 expressed in rat IMCD cells at 100 uM after 30 mins by FITC-staining based confocal fluorescence microscopic analysis. To be noted: 0.5 h. Type of data set: cell-based. In short, it runs like this:
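Primary SD rat IMCD cells, day 5, were transfected with a human AQP2 plasmid (5 h, serum-free) and cultured 48 h. They were treated for 30 min, with 0.1% DMSO as vehicle and forskolin 100 μM as reference. Cells were fixed in paraformaldehyde, permeabilized with Triton X-100 and quenched with H2O2/methanol. They were stained with FITC-anti-AQP2 and imaged by confocal microscopy.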
Take `C=C[C@@]1(C)CC(=O)[C@]2(O)[C@@]3(C)[C@@H](O)CCC(C)(C)[C@@H]3[C@H](O)[C@H](OC(C)=O)[C@@]2(C)O1` [COLFORSIN]: the outcome was Active.
